The source made the active and inactive calls. The rule behind the calls is not given here.
How the values were obtained:
[1] = Cytostatic activity against human MDA-MB-231 cells assessed as cell survival up to 25 uM measured after 72 hrs by MTT assay relative to control; assay type: functional
[2] = Growth inhibition of human HepG2 cells measured after 72 hrs by MTT assay; assay type: functional, cell-based; conditions: HepG2, 72 h
Outline: (§1)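 Cells seeded at 1 x 10^4/100 µL, treated 24 h later with drug diluted from 2 mmol/L DMSO stock (0.01% DMSO final), 72 h incubation. MTT added for 3 h at 37°C, formazan dissolved in 0.1 N HCl/isopropanol, OD read at 550/630 nm. Eight replicates per concentration, mean ± SD. IC50 from curve fitting. Cells kept at 37°C in humidified CO2.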

[3] = Growth inhibition of human EAhy926 cells measured after 72 hrs by MTT assay; assay type: functional, cell-based; conditions: EA.hy 926, 72 h; outline: as §1
[4] = Growth inhibition of human K562 cells measured after 72 hrs by MTT assay; assay type: functional, cell-based; conditions: K562, 72 h; outline: as §1
[5] = Antiproliferative activity against CA-4-resistant human HT-29 cells measured after 72 hrs by MTT assay; assay type: functional, cell-based; conditions: HT-29, 72 h
Outline: (§2)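 Cells seeded at 1 × 10^4 per well and left 24 h, then exposed to graded compound concentrations (stock 2 mmol/L in DMSO, final DMSO 0.01% in medium) for 72 h at 37 °C in humidified CO2. MTT (5 mg/mL) added for 3 h; formazan dissolved in 0.1 N HCl/isopropanol and read at 550/630 nm. Eight replicate wells per concentration; IC50 from curve fitting.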

[6] = Antiproliferative activity against mouse Colon 26 cells measured after 72 hrs by MTT assay; assay type: functional, cell-based; conditions: Colon 26, 72 h; outline: as §2
[7] = Antiproliferative activity against CA-4-resistant human A549 cells measured after 72 hrs by MTT assay; assay type: functional, cell-based; conditions: A549, 72 h; outline: as §2
[8] = Cytostatic activity against human MCF7 cells assessed as cell survival up to 25 uM measured after 72 hrs by MTT assay relative to control; assay type: functional
[9] = Antiproliferative activity against human MCF10A cells measured after 72 hrs by MTT assay; assay type: cell-based; conditions: MCF-10A; outline: as §2
[10] = Cell cycle arrest in human HepG2 cells assessed as accumulation in G2/M phase at growth inhibitory IC50 measured after 8 hrs by propidium iodide-staining based FACS analysis (reference value: 28%); assay type: functional; parameters: scale not given: the % may be the effect or the level left
[11] = Cytostatic activity against human HaCaT cells assessed as cell survival up to 25 uM measured after 72 hrs by MTT assay relative to control; assay type: functional
[12] = Cytostatic activity against human NHEK cells assessed as cell survival up to 25 uM measured after 72 hrs by MTT assay relative to control; assay type: ADME, cell-based; conditions: read-out: Survival
[13] = Cell cycle arrest in human HepG2 cells assessed as accumulation of cells with 4N DNA content at growth inhibitory IC50 measured after 24 hrs by propidium iodide-staining based FACS analysis relative to control; assay type: functional; parameters: scale not given: the % may be the effect or the level left
[14] = Cell cycle arrest in human HepG2 cells assessed as >4N DNA content at growth inhibitory IC50 measured after 24 hrs by propidium iodide-staining based FACS analysis relative to control; assay type: functional; parameters: scale not given: the % may be the effect or the level left
[15] = Cell cycle arrest in human HepG2 cells assessed as decrease in accumulation of G2/M phase at growth inhibitory IC50 measured after 72 hrs by propidium iodide-staining based FACS analysis; assay type: functional
[16] = Cell cycle arrest in human HepG2 cells assessed as accumulation of hypoploid sub-G1 cells at growth inhibitory IC50 measured after 72 hrs by propidium iodide-staining based FACS analysis; assay type: functional
Sus scrofa [17] = species: Sus scrofa; assay: Inhibition of porcine brain tubulin polymerization at 10 uM measured every 1 min for 40 mins in presence of GTP
Sus scrofa [18] = species: Sus scrofa; assay: Induction of porcine brain tubulin polymerization assessed as time required to reach maxium effect at 10 uM measured every 1 min for 40 mins in presence of GTP
Sus scrofa [19] = species: Sus scrofa; assay: Inhibition of porcine brain tubulin polymerization at 50 uM measured every 1 min for 40 mins in presence of GTP
HepG2 [20] = assay: Induction of apoptosis in human HepG2 cells assessed as increase in apoptotic cells at growth inhibitory IC50 measured after 48 hrs by Annexin V-FITC/propidium iodide staining-based flow cytometric analysis relative to control; assay type: functional, cell-based
EA.hy 926 [21] = assay: Induction of apoptosis in human EAhy926 cells assessed as increase in apoptotic cells at growth inhibitory IC50 measured after 48 hrs by Annexin V-FITC/propidium iodide staining-based flow cytometric analysis relative to control; assay type: functional, cell-based
HepG2 [22] = assay: Induction of apoptosis in human HepG2 cells assessed as necrotic cells at 0.11 uM measured after 48 hrs by Annexin V-FITC/propidium iodide staining-based flow cytometric analysis relative to control; assay type: functional
EA.hy 926 [23] = assay: Induction of apoptosis in human EAhy926 cells assessed as necrotic cells at 0.11 uM measured after 48 hrs by Annexin V-FITC/propidium iodide staining-based flow cytometric analysis relative to control; assay type: functional
EA.hy 926 [24] = assay: Antiangiogenic activity against human EAhy926 assessed as inhibition of capillary tube formation at 0.11 uM after 72 hrs by matrigel assay; assay type: functional
Outline: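 EA.hy 926 cells (4 x 10^4) plated onto Matrigel pre-set 30 min at 37°C in complete DMEM; after 24 h medium replaced by EBM2 alone (control) or EBM2 with 0.28 µM or 0.11 µM drug. Capillary tube formation followed by inverted microscopy up to 72 h.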

[25] = Cell cycle arrest in human HepG2 cells assessed as decrease in G0/G1 phase at growth inhibitory IC50 measured after 24 hrs by propidium iodide-staining based FACS analysis; assay type: functional
[26] = Cell cycle arrest in human HepG2 cells assessed as decrease in S phase at growth inhibitory IC50 measured after 24 hrs by propidium iodide-staining based FACS analysis; assay type: functional

Q: Which Survival [1] does the source give for `COc1ccc(/C=C\c2cc(OC)c(OC)c(OC)c2)cc1O` [COMBRETASTATIN A4] here?
A: 50%

Q: And the IC50 [2]?
A: 0.11 µM

Q: What about the IC50 [3] of the same compound?
A: 0.17 µM

Q: And the IC50 [4]?
A: < 0.1 µM

Q: And the IC50 [5]?
A: 2.61 µM

Q: And the IC50 [6]?
A: 0.44 µM

Q: What about the IC50 [7] of the same compound?
A: 3.01 µM

Q: And the Survival [8]?
A: 35%

Q: And the IC50 [9]?
A: 1.17 µM

Q: What about the Activity [10] of the same compound?
A: 33%

Q: And the Survival [11]?
A: 15%

Q: What about the viability at 72 h [12] of the same compound?
A: 40%

Q: And the Activity [13]?
A: 77%

Q: And the Activity [14]?
A: 9%

Q: What about the Activity [15] of the same compound?
A: Active

Q: What about the Activity [16] of the same compound?
A: Active

Q: What about the inhibition (Sus scrofa [17]) of the same compound?
A: Active

Q: And the TIME (Sus scrofa [18])?
A: 0.383 h

Q: What about the inhibition (Sus scrofa [19]) of the same compound?
A: Active

Q: And the Activity (HepG2 [20])?
A: Active

Q: What about the Activity (EA.hy 926 [21]) of the same compound?
A: Active

Q: What about the Activity (HepG2 [22]) of the same compound?
A: 20%

Q: And the Activity (EA.hy 926 [23])?
A: 20%

Q: What about the inhibition (EA.hy 926 [24]) of the same compound?
A: Active

Q: What about the Activity [25] of the same compound?
A: Active

Q: What about the Activity [26] of the same compound?
A: Active

Q: With `COc1cc(/C=C\c2cccc3c2oc(=O)n3C)cc(OC)c1` as the compound, how does the IC50 [2] read?
A: 4.25 µM

Q: What about the IC50 [3] of the same compound?
A: 9.53 µM

Q: And the IC50 [4]?
A: 0.95 µM

Q: What does the source list for `COc1cc(/C=C\c2cccc3oc(=O)n(C)c23)cc(OC)c1`?
A: IC50 [2]: 18 µM; IC50 [3]: 29.4 µM; IC50 [4]: 11.3 µM

Q: Which IC50 [2] does the source give for `COc1ccc(/C=C\c2ccc3oc(=O)n(C)c3c2)cc1OC` here?
A: 42.1 µM

Q: What about the IC50 [3] of the same compound?
A: > 50 µM

Q: And the IC50 [4]?
A: > 50 µM
